ChEMBL document CHEMBL1156112, “Discovery of 3-(1H-indol-3-yl)-4-[2-(4-methylpiperazin-1-yl)quinazolin-4-yl]pyrrole-2,5-dione (AEB071), a potent and selective inhibitor of protein kinase C isotypes” (J Med Chem, 2009)
Active and inactive are the calls of the source. No cut-off for these calls is given here.

Assays:
[1] = target: Rho-associated protein kinase 2 (Homo sapiens, UniProt O75116); experiment: Inhibition of human recombinant ROCK2
[2] = cells; settings: Mus musculus, CBA, Bone marrow cell
[3] = Tmax in OFA rat at 20 mg/kg, po; type: ADME, organism-based; design: dose 20 mg/kg, route oral; settings: in vivo
Method in brief: (§1)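 Rats dosed either 5 mg/kg iv in 75% saline (0.9%)-25% PEG400 or 20 mg/kg po in 75% water-25% PEG400. OFA or Lewis rats were used depending on the compound. Values are averages of three animals. AUC is extrapolated to infinity. Oral bioavailability (F) comes from the po and iv exposures.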

[4] = target: Tyrosine-protein kinase JAK1 (Homo sapiens, UniProt P23458); experiment: Inhibition of human recombinant JAK1
[5] = Oral bioavailability in OFA rat at 20 mg/kg, po; type: ADME, organism-based; settings: in vivo; method in brief: as §1
[6] = target: Focal adhesion kinase 1 (Homo sapiens, UniProt Q05397); experiment: Inhibition of human recombinant FAK
Chain of Focal adhesion kinase 1 (Q05397 whole entry): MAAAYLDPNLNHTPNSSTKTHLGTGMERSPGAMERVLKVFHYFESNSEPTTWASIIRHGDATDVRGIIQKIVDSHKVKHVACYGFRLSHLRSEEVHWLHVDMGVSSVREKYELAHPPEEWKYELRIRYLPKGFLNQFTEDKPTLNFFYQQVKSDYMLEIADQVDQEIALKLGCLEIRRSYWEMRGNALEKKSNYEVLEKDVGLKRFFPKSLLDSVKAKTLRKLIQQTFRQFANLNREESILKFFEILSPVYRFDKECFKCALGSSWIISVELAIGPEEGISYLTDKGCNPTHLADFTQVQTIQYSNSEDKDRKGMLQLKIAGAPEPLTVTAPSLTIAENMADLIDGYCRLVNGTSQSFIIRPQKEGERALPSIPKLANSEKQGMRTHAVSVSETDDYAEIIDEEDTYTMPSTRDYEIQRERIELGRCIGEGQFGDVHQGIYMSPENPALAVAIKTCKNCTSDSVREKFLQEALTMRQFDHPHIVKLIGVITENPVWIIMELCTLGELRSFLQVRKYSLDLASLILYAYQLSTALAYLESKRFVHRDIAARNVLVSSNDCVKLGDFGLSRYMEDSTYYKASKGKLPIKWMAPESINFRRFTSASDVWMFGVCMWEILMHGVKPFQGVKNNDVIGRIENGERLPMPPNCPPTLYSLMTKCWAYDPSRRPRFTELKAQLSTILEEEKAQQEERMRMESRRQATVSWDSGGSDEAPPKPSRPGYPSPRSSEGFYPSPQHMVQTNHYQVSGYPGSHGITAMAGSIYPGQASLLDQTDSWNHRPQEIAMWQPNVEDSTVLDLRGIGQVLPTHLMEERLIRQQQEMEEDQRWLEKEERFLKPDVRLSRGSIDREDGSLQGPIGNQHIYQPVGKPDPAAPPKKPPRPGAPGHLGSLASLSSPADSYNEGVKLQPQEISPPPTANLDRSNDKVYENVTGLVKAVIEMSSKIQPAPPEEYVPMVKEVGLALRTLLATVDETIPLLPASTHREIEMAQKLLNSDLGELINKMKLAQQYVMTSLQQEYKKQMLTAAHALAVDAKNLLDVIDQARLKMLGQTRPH

[7] = target: Glycogen synthase kinase-3 beta (Homo sapiens, UniProt P49841); experiment: Inhibition of human recombinant GSK3-beta
[8] = target: Tyrosine-protein kinase ABL1 (Homo sapiens, UniProt P00519); experiment: Inhibition of human recombinant Abl
[9] = target: Tyrosine-protein kinase BTK (Homo sapiens, UniProt Q06187); experiment: Inhibition of human recombinant Btk
[10] = target: Tyrosine-protein kinase Fyn (Homo sapiens, UniProt P06241); experiment: Inhibition of human recombinant Fyn
[11] = target: Vascular endothelial growth factor receptor 3 (Homo sapiens, UniProt P35916); experiment: Inhibition of human recombinant Flt4
[12] = target: Tyrosine-protein kinase HCK (Homo sapiens, UniProt P08631); experiment: Inhibition of human recombinant Hck
[13] = target: Phosphatidylinositol 4,5-bisphosphate 3-kinase catalytic subunit beta isoform (Homo sapiens, UniProt P42338); experiment: Inhibition of human recombinant PI3Kbeta
[14] = target: Mast/stem cell growth factor receptor Kit (Homo sapiens, UniProt P10721); experiment: Inhibition of human recombinant Kit
[15] = Cmax in OFA rat at 20 mg/kg, po; type: ADME, organism-based; design: dose 20 mg/kg, route oral; settings: in vivo; method in brief: as §1
[16] = AUC (0 to infinity) in OFA rat at 20 mg/kg, po; type: ADME, organism-based; design: dose 20 mg/kg, route oral, time infinity; settings: plasma; method in brief: as §1
[17] = cells; settings: Homo sapiens, Splenocyte
[18] = target: Protein kinase C eta type (Homo sapiens, UniProt P24723); experiment: Inhibition of PKCeta by SPA
[19] = Elimination half life in OFA rat at 5 mg/kg, iv; type: ADME, organism-based; design: dose 5 mg/kg, route intravenous; settings: in vivo, read-out: beta t1/2 (converted); method in brief: as §1
[20] = target: ALK tyrosine kinase receptor (Homo sapiens, UniProt Q9UM73); experiment: Inhibition of human recombinant Alk
[21] = target: Vascular endothelial growth factor receptor 2 (Homo sapiens, UniProt P35968); experiment: Inhibition of human recombinant KDR
[22] = target: Phosphatidylinositol 4,5-bisphosphate 3-kinase catalytic subunit delta isoform (Homo sapiens, UniProt O00329); experiment: Inhibition of human recombinant PI3Kdelta
[23] = target: Phosphatidylinositol 4,5-bisphosphate 3-kinase catalytic subunit alpha isoform (Homo sapiens, UniProt P42336); experiment: Inhibition of human recombinant PI3Kalpha
[24] = target: RAC-alpha serine/threonine-protein kinase (Homo sapiens, UniProt P31749); experiment: Inhibition of human recombinant Akt1
[25] = target: Tyrosine-protein kinase Lck (Homo sapiens, UniProt P06239); experiment: Inhibition of human recombinant Lck
[26] = AUC (0 to infinity) in OFA rat at 5 mg/kg, iv; type: ADME, organism-based; design: time infinity, dose 5 mg/kg, route intravenous; settings: plasma; method in brief: as §1
[27] = target: Phosphatidylinositol 4,5-bisphosphate 3-kinase catalytic subunit gamma isoform (Homo sapiens, UniProt P48736); experiment: Inhibition of human recombinant PI3Kgamma
[28] = target: Tyrosine-protein kinase SYK (Homo sapiens, UniProt P43405); experiment: Inhibition of human recombinant Syk
[29] = system: Splenocyte; experiment: cells; settings: Mus musculus, BALB/c
[30] = target: Serine/threonine-protein kinase PAK 2 (Homo sapiens, UniProt Q13177); experiment: Inhibition of human recombinant PAK2
[31] = target: Tyrosine-protein kinase ZAP-70 (Homo sapiens, UniProt P43403); experiment: Inhibition of human recombinant ZAP70
[32] = target: Hepatocyte growth factor receptor (Homo sapiens, UniProt P08581); experiment: Inhibition of human recombinant Met
Chain of Hepatocyte growth factor receptor (P08581 whole entry): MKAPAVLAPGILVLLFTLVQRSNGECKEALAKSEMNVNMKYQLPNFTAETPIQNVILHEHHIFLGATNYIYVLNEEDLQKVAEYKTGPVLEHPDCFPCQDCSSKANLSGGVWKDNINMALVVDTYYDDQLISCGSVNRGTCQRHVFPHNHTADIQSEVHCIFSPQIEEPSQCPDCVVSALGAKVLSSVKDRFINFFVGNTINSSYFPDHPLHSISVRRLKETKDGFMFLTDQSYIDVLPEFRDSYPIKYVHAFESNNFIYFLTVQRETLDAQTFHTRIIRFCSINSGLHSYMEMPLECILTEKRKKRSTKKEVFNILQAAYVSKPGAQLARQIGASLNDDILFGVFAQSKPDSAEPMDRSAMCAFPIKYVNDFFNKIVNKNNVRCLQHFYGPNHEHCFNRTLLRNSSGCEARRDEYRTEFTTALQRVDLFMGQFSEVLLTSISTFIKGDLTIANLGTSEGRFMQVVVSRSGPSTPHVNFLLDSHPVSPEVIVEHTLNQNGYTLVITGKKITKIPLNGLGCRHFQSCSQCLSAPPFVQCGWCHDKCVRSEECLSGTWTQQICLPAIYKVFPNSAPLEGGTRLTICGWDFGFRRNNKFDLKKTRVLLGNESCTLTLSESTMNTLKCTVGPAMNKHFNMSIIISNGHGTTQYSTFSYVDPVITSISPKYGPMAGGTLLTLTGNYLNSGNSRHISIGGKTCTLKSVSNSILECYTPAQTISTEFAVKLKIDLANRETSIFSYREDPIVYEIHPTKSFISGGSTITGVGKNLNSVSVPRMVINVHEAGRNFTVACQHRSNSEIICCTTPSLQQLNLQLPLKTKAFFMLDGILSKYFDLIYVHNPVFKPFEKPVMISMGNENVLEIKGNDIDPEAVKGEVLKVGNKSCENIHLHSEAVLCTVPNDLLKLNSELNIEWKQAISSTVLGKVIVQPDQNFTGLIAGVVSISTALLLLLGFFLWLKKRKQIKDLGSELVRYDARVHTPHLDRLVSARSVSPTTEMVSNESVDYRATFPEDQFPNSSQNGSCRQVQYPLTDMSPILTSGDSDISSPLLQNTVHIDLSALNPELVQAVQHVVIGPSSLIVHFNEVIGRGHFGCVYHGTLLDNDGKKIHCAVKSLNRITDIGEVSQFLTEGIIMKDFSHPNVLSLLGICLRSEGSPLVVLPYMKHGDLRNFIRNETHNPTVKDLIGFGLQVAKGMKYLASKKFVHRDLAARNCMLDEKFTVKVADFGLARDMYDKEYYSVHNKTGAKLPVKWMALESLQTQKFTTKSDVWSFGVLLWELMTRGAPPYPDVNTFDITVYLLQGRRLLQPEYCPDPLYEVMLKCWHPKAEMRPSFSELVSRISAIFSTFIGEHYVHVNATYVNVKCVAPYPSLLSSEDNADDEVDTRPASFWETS

[33] = target: Receptor tyrosine-protein kinase erbB-2 (Homo sapiens, UniProt P04626); experiment: Inhibition of human recombinant HER2
[34] = target: Protein kinase C delta type (Homo sapiens, UniProt Q05655); experiment: Inhibition of PKCdelta by SPA
[35] = target: Rho-associated protein kinase 1 (Homo sapiens, UniProt Q13464); experiment: Inhibition of human recombinant ROCK1
[36] = Clearance in OFA rat at 5 mg/kg, iv; type: ADME, organism-based; design: dose 5 mg/kg, route intravenous; settings: in vivo; method in brief: as §1
[37] = target: Mitogen-activated protein kinase 14 (Homo sapiens, UniProt Q16539); experiment: Inhibition of human recombinant p38alpha
Chain of Mitogen-activated protein kinase 14 (Q16539 whole entry): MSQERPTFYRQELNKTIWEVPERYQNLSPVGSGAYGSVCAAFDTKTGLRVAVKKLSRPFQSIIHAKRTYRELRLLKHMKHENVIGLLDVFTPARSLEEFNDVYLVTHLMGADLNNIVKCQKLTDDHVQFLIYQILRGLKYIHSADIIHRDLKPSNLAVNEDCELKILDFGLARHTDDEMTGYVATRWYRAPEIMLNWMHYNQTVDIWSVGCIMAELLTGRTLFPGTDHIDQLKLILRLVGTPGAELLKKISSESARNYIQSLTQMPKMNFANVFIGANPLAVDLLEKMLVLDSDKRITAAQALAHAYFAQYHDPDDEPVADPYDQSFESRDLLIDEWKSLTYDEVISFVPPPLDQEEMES

[38] = target: Tyrosine-protein kinase receptor UFO (Homo sapiens, UniProt P30530); experiment: Inhibition of human recombinant Axl
Chain of Tyrosine-protein kinase receptor UFO (P30530 whole entry): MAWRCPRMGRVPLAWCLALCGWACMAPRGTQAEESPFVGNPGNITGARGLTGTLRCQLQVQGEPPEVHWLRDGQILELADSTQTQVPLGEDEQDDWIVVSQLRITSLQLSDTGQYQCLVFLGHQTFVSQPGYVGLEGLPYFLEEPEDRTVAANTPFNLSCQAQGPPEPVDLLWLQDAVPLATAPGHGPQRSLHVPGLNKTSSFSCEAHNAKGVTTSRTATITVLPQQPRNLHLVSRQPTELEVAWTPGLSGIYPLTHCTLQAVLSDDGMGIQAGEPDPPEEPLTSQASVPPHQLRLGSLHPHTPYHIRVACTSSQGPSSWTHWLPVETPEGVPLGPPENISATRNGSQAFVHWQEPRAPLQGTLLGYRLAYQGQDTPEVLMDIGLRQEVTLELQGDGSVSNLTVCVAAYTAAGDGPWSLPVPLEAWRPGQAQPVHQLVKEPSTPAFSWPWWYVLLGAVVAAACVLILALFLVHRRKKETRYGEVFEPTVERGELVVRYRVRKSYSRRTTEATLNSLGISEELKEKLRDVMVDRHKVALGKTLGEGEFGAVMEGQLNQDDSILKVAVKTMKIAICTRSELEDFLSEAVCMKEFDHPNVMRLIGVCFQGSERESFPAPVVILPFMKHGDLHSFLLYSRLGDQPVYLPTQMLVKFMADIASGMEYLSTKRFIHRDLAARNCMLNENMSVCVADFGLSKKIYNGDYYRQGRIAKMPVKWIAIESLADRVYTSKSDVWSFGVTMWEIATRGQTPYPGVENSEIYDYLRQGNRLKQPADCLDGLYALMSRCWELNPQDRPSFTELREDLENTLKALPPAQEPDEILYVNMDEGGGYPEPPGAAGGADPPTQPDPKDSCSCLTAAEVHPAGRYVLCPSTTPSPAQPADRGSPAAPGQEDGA

[39] = target: T1, Protein kinase C epsilon type (Homo sapiens, UniProt Q02156); experiment: Inhibition of PKCepsilon by SPA
T1 sequence (Q02156 whole entry): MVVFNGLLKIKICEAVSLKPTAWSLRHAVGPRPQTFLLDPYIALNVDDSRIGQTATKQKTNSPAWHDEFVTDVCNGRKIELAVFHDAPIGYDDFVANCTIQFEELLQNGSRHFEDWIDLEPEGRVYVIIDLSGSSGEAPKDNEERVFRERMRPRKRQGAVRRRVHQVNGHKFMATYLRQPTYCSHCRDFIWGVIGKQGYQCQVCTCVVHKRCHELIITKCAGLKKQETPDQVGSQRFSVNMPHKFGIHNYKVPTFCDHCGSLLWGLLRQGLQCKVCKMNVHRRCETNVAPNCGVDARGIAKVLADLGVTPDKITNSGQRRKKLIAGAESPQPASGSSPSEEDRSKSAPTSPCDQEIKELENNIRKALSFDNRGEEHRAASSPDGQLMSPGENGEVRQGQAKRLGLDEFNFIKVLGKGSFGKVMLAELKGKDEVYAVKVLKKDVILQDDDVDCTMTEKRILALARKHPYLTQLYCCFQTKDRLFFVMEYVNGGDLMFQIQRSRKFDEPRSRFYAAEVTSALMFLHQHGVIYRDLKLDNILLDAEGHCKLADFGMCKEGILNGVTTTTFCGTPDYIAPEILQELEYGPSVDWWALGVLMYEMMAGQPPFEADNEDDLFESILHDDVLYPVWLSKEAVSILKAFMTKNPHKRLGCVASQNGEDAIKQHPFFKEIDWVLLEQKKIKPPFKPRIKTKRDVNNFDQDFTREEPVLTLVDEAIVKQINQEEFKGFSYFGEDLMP

[40] = target: Mitogen-activated protein kinase 10 (Homo sapiens, UniProt P53779); experiment: Inhibition of human recombinant JNK3
[41] = species: Rattus norvegicus; experiment: Immunosuppressive activity in rat localized graft-versus-host model; type: functional, organism-based

Chain of Rho-associated protein kinase 2 (O75116 whole entry): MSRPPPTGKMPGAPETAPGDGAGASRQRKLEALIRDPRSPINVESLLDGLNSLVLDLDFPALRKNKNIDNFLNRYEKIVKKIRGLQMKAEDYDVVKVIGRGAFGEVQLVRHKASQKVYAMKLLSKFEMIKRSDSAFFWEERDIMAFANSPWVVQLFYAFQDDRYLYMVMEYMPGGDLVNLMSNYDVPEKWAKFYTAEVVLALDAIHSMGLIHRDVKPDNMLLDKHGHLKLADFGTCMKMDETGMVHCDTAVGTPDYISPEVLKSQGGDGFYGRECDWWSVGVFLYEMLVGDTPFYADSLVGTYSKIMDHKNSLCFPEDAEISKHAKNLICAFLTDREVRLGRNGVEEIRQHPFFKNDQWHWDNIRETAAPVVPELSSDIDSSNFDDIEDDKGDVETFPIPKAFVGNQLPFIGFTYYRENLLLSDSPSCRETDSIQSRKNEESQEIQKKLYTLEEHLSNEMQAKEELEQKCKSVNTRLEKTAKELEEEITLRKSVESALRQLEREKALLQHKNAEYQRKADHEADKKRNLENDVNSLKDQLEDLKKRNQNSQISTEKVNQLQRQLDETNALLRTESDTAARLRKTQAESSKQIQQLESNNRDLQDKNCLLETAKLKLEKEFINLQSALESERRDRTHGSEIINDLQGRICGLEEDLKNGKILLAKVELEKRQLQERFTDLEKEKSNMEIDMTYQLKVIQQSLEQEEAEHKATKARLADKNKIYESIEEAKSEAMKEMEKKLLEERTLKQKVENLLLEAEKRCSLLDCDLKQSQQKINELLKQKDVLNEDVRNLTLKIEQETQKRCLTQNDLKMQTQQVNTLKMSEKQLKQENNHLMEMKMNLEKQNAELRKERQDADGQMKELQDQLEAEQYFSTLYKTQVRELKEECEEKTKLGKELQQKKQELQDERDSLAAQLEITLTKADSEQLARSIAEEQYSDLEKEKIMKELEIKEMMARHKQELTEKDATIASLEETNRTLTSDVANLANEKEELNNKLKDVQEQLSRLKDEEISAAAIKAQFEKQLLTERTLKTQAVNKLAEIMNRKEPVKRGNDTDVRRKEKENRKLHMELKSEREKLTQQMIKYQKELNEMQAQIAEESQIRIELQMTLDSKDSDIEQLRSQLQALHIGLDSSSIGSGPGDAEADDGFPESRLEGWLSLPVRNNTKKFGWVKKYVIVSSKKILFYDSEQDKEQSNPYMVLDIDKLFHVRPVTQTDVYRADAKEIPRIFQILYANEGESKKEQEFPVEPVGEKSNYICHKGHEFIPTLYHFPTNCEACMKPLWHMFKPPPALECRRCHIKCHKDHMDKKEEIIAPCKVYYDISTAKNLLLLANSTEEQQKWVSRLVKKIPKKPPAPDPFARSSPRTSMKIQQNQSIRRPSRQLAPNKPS

In the case of CN1CCN(c2nc(C3=C(c4c[nH]c5ccccc45)C(=O)NC3=O)c3ccccc3n2)CC1 [SOTRASTAURIN], the IC50 [1] is reported as over 10 µM, the IC50 [2] is reported as 3.7 µM and the Tmax [3] is reported as 0.5 h. For the same molecule, the IC50 [4] was 7.3 µM, the bioavailability [5] was 34% and the IC50 [6] was 8.3 µM. The IC50 [7] was 0.87 µM, the IC50 [8] was 3.3 µM and the IC50 [9] was over 10 µM. It also gave an IC50 [10] of 5.5 µM, an IC50 [11] of 4.6 µM and an IC50 [12] of over 10 µM. The IC50 [13] was over 10 µM, the IC50 [14] was over 10 µM and the Cmax [15] was 622 ng/mL. The AUC(0-inf) [16] was 2210 ng·h/mL, the IC50 [17] was 0.034 µM and the IC50 [18] was 0.0061 µM. For the same molecule, the half-life [19] was 3.2 h, the IC50 [20] was over 10 µM and the IC50 [21] was 3.9 µM. The IC50 [22] was over 10 µM, the IC50 [23] was over 10 µM and the IC50 [24] was over 10 µM. For the same molecule, the IC50 [25] was over 10 µM, the AUC(0-inf) [26] was 1630 ng·h/mL and the IC50 [27] was over 10 µM. The IC50 [28] was over 10 µM, the IC50 [29] was 0.128 µM and the IC50 [30] was over 10 µM. For the same molecule, the IC50 [31] was over 10 µM, the IC50 [32] was over 10 µM and the IC50 [33] was over 10 µM. For the same molecule, the IC50 [34] was 0.0013 µM, the IC50 [35] was over 10 µM and the clearance [36] was 51.2 mL/min/kg. For the same molecule, the IC50 [37] was over 10 µM, the IC50 [38] was 9.1 µM and the IC50 [39] was 0.0062 µM. For the same molecule, the IC50 [40] was over 10 µM and the Activity [41] was “Active”.
